Activity calls are given as the source filed them. The rule behind the calls is not given here.
Columns and labels:
[1] = system: A2780; assay: Antiproliferative against human A2780 cells after 2 days by AlamarBlue assay; format: functional, cell-based
[2] = system: Plasmodium falciparum; assay: Antiplasmodium activity against Plasmodium falciparum Dd2; format: functional, organism-based
Summary of the method: (§1)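 Dd2 ring-stage cultures at 1% hematocrit and 1% parasitaemia were grown for 72 h at 37°C in 5.05% CO2/4.93% O2/90.2% N2 with increasing drug concentrations. Viability was read by SYBR Green I DNA quantitation in lysis buffer. IC50 was obtained by nonlinear regression and averaged over three independent runs, each in duplicate, ± S.E.M.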

[3] = system: Plasmodium falciparum; assay: Antiplasmodium activity against chloroquine-resistant intraerythrocytic stage of Plasmodium falciparum Dd2 assessed as parasite growth inhibition after 72 hrs by SYBR Green I staining-based assay; format: functional, organism-based; conditions: Dd2, 72 h; summary of the method: as §1
[4] = system: Aedes aegypti; assay: Insecticidal activity against Aedes aegypti assessed as mortality at 4 mg/ml after 3 days; format: functional; conditions: 72 h
Summary of the method: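 A DMSO master stock of 4000 ppm was diluted with 90:10 water:acetone and robotically dispensed into six replicate plates. Plates were infested with about 1-day-old Aedes aegypti larvae hatched overnight in water with liver powder. They were covered to limit drying, held at room temperature for 3 days, and each well was scored for mortality.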

[5] = system: Plasmodium falciparum; assay: Antiplasmodium activity against chloroquine-resistant Plasmodium falciparum Dd2 infected in human RBC assessed as parasite growth inhibition after 42 hrs by microculture radioisotope technique; format: functional, organism-based; conditions: Dd2, 42 h
[6] = system: Plasmodium falciparum; assay: Antiplasmodium activity against chloroquine-sensitive Plasmodium falciparum PoW infected in human RBC assessed as parasite growth inhibition after 42 hrs by microculture radioisotope technique; format: functional, organism-based

SMILES | inhibition [1] | IC50 [3] | other results
C=CCc1cc(OC)c(O[C@]23C[C@@H](CC=C)C(=O)C=C2OCO3)c(OC)c1 | inactive | – | –
C=CCc1ccc(O[C@]23C[C@@H](CC=C)C(=O)C=C2OCO3)c(OC)c1 | inactive | – | –
C=CC[C@]12C[C@@]3(OCOC3=CC1=O)[C@H](C)[C@@H]2c1cc(OC)c(OC)c(OC)c1 | inactive | 7.7 µM | IC50 [2]: 40.5 µM
C=CC[C@]12C[C@@]3(OCOC3=CC1=O)[C@H](C)[C@@H]2c1cc(OC)c2c(c1)OCO2 | inactive | 4.1 µM | –
C=CCC1(C(C)Cc2cc(OC)c(O)c(OC)c2)C=C2OCOC2=CC1=O (stereo not drawn) | inactive | – | IC50 [2]: 42.1 µM
C=CCc1cc2c(c3c1O[C@H](c1ccc4c(c1)OCO4)[C@H]3C)OCO2 | inactive | – | –
C=CC[C@@]12C[C@]3(OCOC3=CC1=O)[C@@H](C)[C@@H]2c1cc(OC)c(OC)c(OC)c1 | inactive | – | –
C=CCc1cc2c(c3c1O[C@H](c1cc(OC)c(OC)c(OC)c1)[C@H]3C)OCO2 (relative stereo) | inactive | 0.45 µM | IC50 [2]: 4.7 µM; mortality at 4000 µg/mL [4]: ≥ 80%
C=CC[C@@]12C[C@]3(OCOC3=CC1=O)[C@@H](C)[C@@H]2c1cc(OC)c2c(c1)OCO2 | inactive | – | –
C=CC[C@@]12C[C@]3(OCOC3=CC1=O)[C@@H](C)[C@@H]2c1cc(O)c2c(c1)OCO2 | inactive | 42 µM | IC50 [2]: 28.4 µM
C=CCc1cc(OC)c(O[C@@H](C)Cc2cc(OC)c(OC)c(OC)c2)c(OC)c1 | inactive | 3.3 µM | IC50 [2]: 3.1 µM
C/C=C/c1cc(OC)c(OC(C)Cc2cc(OC)c(OC)c(OC)c2)c(OC)c1 (stereo not drawn) | – | – | IC50 [5]: 14.9 µM; IC50 [6]: 12.4 µM
C=CCc1cc2c(cc1O[C@@H](C)Cc1cc(OC)c(OC)c(OC)c1)OCO2 | inactive | – | mortality at 4000 µg/mL [4]: ≥ 80%
C=CCC1(C(C)Cc2ccc(OC)c(OC)c2)C=C2OCOC2=CC1=O (stereo not drawn) | inactive | – | –
C=CCC1(C(C)Cc2ccc(O)c(OC)c2)C=C2OCOC2=CC1=O (stereo not drawn) | inactive | – | –
C=CC[C@@]12C[C@]3(OCOC3=CC1=O)[C@@H](C)[C@@H]2c1ccc2c(c1)OCO2 | inactive | 14.6 µM | mortality at 4000 µg/mL [4]: ≥ 80%
C[C@@H]1CC[C@H]2[C@@H](C)C(=O)O[C@@H]3O[C@@]4(C)CC[C@@H]1[C@]32OO4 [ARTEMISININ] | – | 0.00082 µM | –
C=CCC1(C(C)Cc2cc(OC)c(OC)c(OC)c2)C=C2OCOC2=CC1=O (stereo not drawn) | inactive | – | –

From ChEMBL document CHEMBL3576795, “Neolignans and other metabolites from Ocotea cymosa from the Madagascar rain forest and their biological activities” (J Nat Prod, 2015)
